In data set [1] the test system is Homo sapiens. Briefly: Toxicity in patient infected with chloroquine-resistant Plasmodium vivax assessed as occurrence of anemia at total dose of 30 mg/kg administered as three daily doses measured 28 days post dose. Particulars: in vivo, 672 h.
For data set [2], the system named is Plasmodium vivax. As to the kind of experiment: Antimalarial activity against chloroquine-Resistant Plasmodium vivax infected in human assessed as parasite recurrence rate at total dose of 30 mg/kg administered as three daily doses measured on day 28 post dose. It is filed as functional. The method in brief:
(§1)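 Oral amodiaquine 30 mg base/kg total, given as three daily doses. For children, the tablet was crushed and given as a suspension in water. Primaquine […] for 14 days was withheld until day 28 if there was no G6PD deficiency.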

In data set [3] the test system is Homo sapiens. Briefly: Toxicity in patient infected with chloroquine-resistant Plasmodium vivax assessed as occurrence of anemia at total dose of 30 mg/kg administered as three daily doses measured 7 days post dose. Also noted: dose 30 mg/kg. Particulars: in vivo, 168 h. The data set is classed as organism-based. The method in brief: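 Patients received oral amodiaquine 30 mg base/kg split over three daily doses, with 60-min observation after each dose. Children were given crushed tablet in water. Anemia was defined as hemoglobin <10 g/dl. Primaquine was deferred to day 28.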

Data set [4] relates to Homo sapiens. Briefly: Toxicity in human infected with chloroquine-Resistant Plasmodium vivax assessed as occurrence of nausea at total dose of 30 mg/kg administered as three daily doses. It is filed as organism-based. Set-up: dose 30 mg/kg. As to conditions: in vivo. The method in brief: as §1
Data set [5] deals with Plasmodium vivax. As to the kind of experiment: Antimalarial activity against chloroquine-resistant Plasmodium vivax infected in human assessed as clearance of peripheral parasitemia at total dose of 30 mg/kg administered as three daily doses measured 48 hrs post dose. The data set is classed as functional. The procedure, abridged:
as §1

In data set [6] the test system is Plasmodium vivax. As to the kind of experiment: Antimalarial activity against chloroquine-resistant Plasmodium vivax by Giemsa staining. The data set is classed as functional, organism-based. The method in brief:
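Ex vivo P. vivax isolates came from clinic outpatients with parasitemia >5,000 μl−1 and were tested with a modified WHO microtest. Incubation ran until the drug-free control reached ≥40% schizonts. Giemsa-stained thick smears from each well were read for schizonts per 200 asexual parasites and normalized to control. IC50 was derived by nonlinear regression.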

For data set [7], the system named is Homo sapiens. As to the kind of experiment: Toxicity in patient infected with chloroquine-resistant Plasmodium vivax assessed as occurrence of vomiting at total dose of 30 mg/kg administered as three daily doses measured […]. The data set is classed as organism-based. Also noted: dose 30 mg/kg. As to conditions: in vivo. The procedure, abridged:
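Three daily oral doses of amodiaquine, 30 mg base/kg total, were given under observation for 60 min. Patients who vomited were withdrawn and retreated with oral quinine. Children received crushed tablet suspended in water.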

In data set [8] the test system is Plasmodium vivax. As to the kind of experiment: Antimalarial activity against chloroquine-resistant Plasmodium vivax infected in human assessed as clearance of peripheral parasitemia at total dose of 30 mg/kg administered as three daily doses measured within 24 hrs post dose. The data set is classed as functional. The procedure, abridged:
as §1

In general, IC50 refers to the point on the concentration scale where inhibition reaches its midpoint. The low end stands for greater potency, the high end for weaker potency. Take `CCN(CC)Cc1cc(Nc2ccnc3cc(Cl)ccc23)ccc1O.Cl`: the Activity entry in the data set with Homo sapiens [1] is “Non-toxic”; with Plasmodium vivax [2], 22.8%; in the data set on Homo sapiens [3], 30%; with Homo sapiens [4] it was 4.5%; with Plasmodium vivax [5], 91%; in the data set on Homo sapiens [7] it was 4.6%. Moreover, the Activity with Plasmodium vivax [8] came to 52%. The compound also registered an IC50 with Plasmodium vivax [6] of 0.0113 µM.
In the data set with Plasmodium vivax [6], `C[C@H]1[C@H](OC(=O)CCC(=O)O)O[C@@H]2O[C@@]3(C)CC[C@H]4[C@H](C)CC[C@@H]1[C@@]24OO3` [ARTESUNATE] returned a 50% inhibitory concentration (IC50) of 0.00129 µM.
Same read-out and setting: next, `CCN(CC)CCCC(C)Nc1ccnc2cc(Cl)ccc12` (stereo not drawn) [CHLOROQUINE]: 0.0527 µM.
Same read-out and setting: next, `CCCCN(CCCC)CC(O)c1cc(Cl)cc2c1-c1ccc(Cl)cc1/C2=C/c1ccc(Cl)cc1` (stereo not drawn) [LUMEFANTRINE]: 0.016 µM; `OC(c1cc(C(F)(F)F)nc2c(C(F)(F)F)cccc12)C1CCCCN1` (stereo not drawn) [MEFLOQUINE]: 0.0082 µM.
Still for that read-out and setting: next, `Clc1ccc2c(N3CCN(CCCN4CCN(c5ccnc6cc(Cl)ccc56)CC4)CC3)ccnc2c1` [PIPERAQUINE]: 0.0175 µM.

Values taken from ChEMBL document CHEMBL1649127, “In vivo and in vitro efficacy of amodiaquine monotherapy for treatment of infection by chloroquine-resistant Plasmodium vivax” (Antimicrob Agents Chemother, 2009).
